# In publication PMC2195664 (The Journal of Experimental Medicine, 1999):
# Read-outs that look alike come from different tables or passages of the source. Ends that are not written are not given here. * marks the point of attachment. Biotin = O=C1N[C@H]2[C@H](CS[C@H]2CCCCC(=O)*)N1
# T1: soluble mCD1–mβ2m heterodimer (mouse, UniProt P11609 22-305; P01887 21-119)
# T1 sequence (looked up) 1: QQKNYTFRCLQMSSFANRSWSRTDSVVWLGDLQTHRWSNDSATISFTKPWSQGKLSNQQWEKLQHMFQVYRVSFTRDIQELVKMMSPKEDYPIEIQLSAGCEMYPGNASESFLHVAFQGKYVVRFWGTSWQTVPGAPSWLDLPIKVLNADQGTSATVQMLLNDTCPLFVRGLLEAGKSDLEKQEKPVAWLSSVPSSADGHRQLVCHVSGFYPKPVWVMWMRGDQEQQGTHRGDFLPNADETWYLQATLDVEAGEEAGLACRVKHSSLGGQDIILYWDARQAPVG
# T1 sequence (looked up) 2: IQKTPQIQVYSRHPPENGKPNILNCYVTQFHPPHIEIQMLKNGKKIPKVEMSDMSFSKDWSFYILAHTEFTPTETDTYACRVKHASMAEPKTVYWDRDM
# B1: NH2 terminus biotinylated P99 peptide (peptide)
# peptide: Biotin-YEHDFHHIREWGNHWKNCLAVM
# Tests used:
# [1] = system: 3C3 mouse NK T cell hybridoma; assay: Competition for α-GalCer presentation by plate-bound mCD1 to 3C3 hybridoma; type: cell-based; conditions: 1 μg/well mCD1 preincubated with 25 ng/well α-GalCer
# [2] = system: 3C3 mouse NK T cell hybridoma; assay: Competition for α-GalCer presentation by plate-bound hCD1d; type: cell-based; conditions: data not shown
# Outline: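 Gangliosides dissolved in PBS were added to soluble insect-cell-derived hCD1d before α-GalCer. The mixture was coated onto plates 2 h at 37°C and washed five times in PBS. 3C3 hybridoma cells (5 × 10⁴/well) were cultured 16 h, and IL-2 was measured by ELISA.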
# [3] = target: T2, mCD1 (Mus musculus, UniProt P11609); type: binding; conditions: competitor preincubated with protein in solution
# [4] = target: T3, hCD1d (Homo sapiens, UniProt P15813); type: binding; conditions: competitor preincubated with protein in solution
# [5] = target: T2, mCD1; assay: SPR competition: mCD1 binding to biotin-P99 chip; conditions: mCD1 1.8–2 μM
# [6] = system: NK T cells; conditions: cited from earlier work
# [7] = system: N38-2C12 NK T hybridoma; assay: Stimulation of 2C12 hybridoma by plates coated with soluble CD1d, IL-2 release; type: cell-based, mouse; conditions: 50 ng/well α-GalCer
# Outline: (§1)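 Plates were coated 2 h at 37°C with 1 µg/well soluble mCD1 or hCD1d (insect-cell-derived), either alone or premixed in PBS with 50 ng/well α-GalCer. After five PBS washes, 5 × 10⁴ hybridoma cells/well were added. IL-2 was quantified after 16 h by sandwich ELISA against a recombinant IL-2 standard (detection limit 0.1 U/ml). Representative of five experiments.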
# [8] = system: 3C3 mouse NK T cell hybridoma; assay: Antigen presentation by plate-bound hCD1d to 3C3 hybridoma, IL-2 release ELISA; type: cell-based; conditions: 1 μg/well plate-bound hCD1d preincubated with 100 ng lipid
# Outline: (§2)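 Soluble CD1d–β2m heterodimers came from stably cotransfected Drosophila SC2 cells induced 3 d with 0.7 mM CuSO₄, purified on Ni-NTA then Mono Q. Plates were coated 2 h at 37°C with 1 µg/well protein premixed with lipid in PBS. Controls were protein with DMSO (0.25–1% final) or lipid alone. After five PBS washes, 5 × 10⁴ 3C3 cells/well were added; IL-2 was measured by ELISA after 16 h.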
# [9] = system: mCD1-restricted CTLs; conditions: cited from earlier work
# [10] = Solubility in aqueous solution; type: physicochemical; conditions: must be dissolved in DMSO-containing solutions
# [11] = system: Vα14+ mouse NK T cell hybridomas N38-2H4 and DN3A4-1.4; assay: Recognition of antigen on immobilized mCD1 by Vβ7; type: cell-based; conditions: data not shown
# [12] = target: T3, hCD1d; assay: SPR; type: binding
# [13] = system: 3C3 mouse NK T cell hybridoma; type: cell-based; conditions: mCD1+ A20 cells pulsed with 100 ng/ml lipid; 16 h
# [14] = system: 3C3 mouse NK T cell hybridoma; assay: Antigen presentation by plate-bound mCD1 to 3C3 hybridoma, IL-2 release ELISA; type: cell-based; conditions: 1 μg/well plate-bound mCD1 preincubated with 100 ng lipid
# Outline: as §2
# [15] = system: DN3A4-1.2 NK T hybridoma; assay: Stimulation of 1.2 hybridoma by plates coated with soluble CD1d, IL-2 release; type: cell-based, mouse; conditions: 50 ng/well α-GalCer
# Outline: as §1
# [16] = target: T2, mCD1; assay: SPR; type: binding
# [17] = target: T1, soluble mCD1–mβ2m heterodimer; assay: SPR
molecule,measurement,setting,value
GD1a,inhibition of α-GalCer presentation,[1],could inhibit
same,inhibition of α-GalCer presentation,[2],could inhibit
same,inhibition of mCD1 binding to biotin–α-GalCer or biotin–β-GalCer chip,[3],could inhibit
same,inhibition of hCD1d binding to biotin–α-GalCer or biotin–β-GalCer chip,[4],could inhibit
YEHDFHHIREWGNHWKNCLAVM [P99],inhibition of mCD1 binding to immobilized biotin-P99,[5],inhibited by increasing concentrations
same,inhibition of mCD1 binding to biotin–α-GalCer or biotin–β-GalCer chip,[3],does not affect
same,prevention of α-GalCer recognition by NK T cells,[6],neither P99 nor an ovalbumin peptide could prevent
"CCCCCCCCCCCCCCCCCCCCCCCCCC(=O)N[C@@H](CO[C@H]1O[C@H](CO)[C@H](O)[C@H](O)[C@H]1O)[C@H](O)[C@H](O)CCCCCCCCCCCCCC [α-GalCer, α-galactosyl ceramide]",effect on response to plate-bound CD1d,[7],can be enhanced
same,presentation to 3C3 hybridoma (IL-2 release),[8],could both present
same,effect on ovalbumin peptide recognition,[9],did not affect
same,solubility,[10],much less soluble than the gangliosides
same,recognition when presented by immobilized mCD1,[11],could recognize
same,koff,[12]; read-out: k off (fast),0.08 s⁻¹
same,koff,[12]; read-out: k off (slow),0.004 s⁻¹
same,presentation to 3C3 hybridoma (IL-2 release),[13],can present
same,presentation to 3C3 hybridoma (IL-2 release),[14],could both present
same,effect on response to plate-bound CD1d,[15],can be enhanced
same,koff,[16]; read-out: k off (fast),0.1 s⁻¹
same,koff,[16]; read-out: k off (slow),0.004 s⁻¹
"CC(=O)N[C@H]1[C@H](O[C@H]2[C@@H](O)[C@@H](CO)O[C@@H](O[C@@H]([C@H](O)[C@@H](O)C=O)[C@H](O)CO)[C@@H]2O)O[C@H](CO[C@]2(C(=O)O)C[C@H](O)[C@@H](NC(C)=O)[C@H]([C@H](O)[C@H](O)CO)O2)[C@@H](O)[C@@H]1O[C@@H]1O[C@H](CO)[C@H](O)[C@H](O[C@]2(C(=O)O)C[C@H](O)[C@@H](NC(C)=O)[C@H]([C@H](O)[C@H](O)CO)O2)[C@H]1O [disialyllacto-N-tetraose, α-Neu5Ac-[2→3]-β-Gal-[1→3]-(α-Neu5Ac-[2→6])-β-GlcNac-[1→3]-β-Gal-[1→4]-Glc]",inhibition of α-GalCer presentation,[1],did not inhibit
same,inhibition of α-GalCer presentation,[1]; listed as control hexasaccharide,has no effect
B1,koff,[17],0.005 to 0.008 s⁻¹
